Columns and labels:
[1] = system: Calf thymus DNA; test: Binding affinity to calf thymus DNA assessed as ratio of final absorbance area to absorbance of compound at 100 uM after 24 hrs by UV spectrophotometer analysis; type: nucleic-acid assay; conditions: Bos taurus
Procedure, shortened: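 Calf thymus DNA in 10 mM Tris-HCl, pH 7.4. Compound stock 10^-4 M (≤5% solvent), diluted with water to 2 × 10^-5 M, then mixed 1:1 with DNA solution. Rotated 24 h; UV spectra taken at 20 °C in a 1-cm cell. Areas of a 20 nm band at λmax at 0 and 24 h; reported as a24/a0.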

[2] = system: V79; test: Cytotoxicity against chinese hamster V79 cells assessed as survival fraction under hypoxic condition at 20 uM after 7 days by crystal violet staining relative to control; type: functional, Cricetulus griseus
Procedure, shortened: (§1)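 V79 Chinese hamster lung fibroblasts grown in EMEM with 10% FBS, then set up as suspension cultures (2 × 10^4 cells/mL, EMEM, 10% FBS, 10 mM HEPES) under simulated hypoxic gassing. Compound in DMSO added 30 min after gassing began, duplicate flasks per dose, 2 h exposure. Cells then plated and grown 7 days at 37 °C, stained with crystal violet, and colonies >64 cells counted. Survival = PEtreated/PEcontrol × 100.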

[3] = Cytotoxicity against chinese hamster V79 cells assessed as survival fraction under normoxic condition at 20 uM after 7 days by crystal violet staining relative to control; type: cell-based, Cricetulus griseus; conditions: read-out: Activity
Procedure, shortened: (§2)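 Exponential-phase V79 cells trypsinized into gassed suspension culture (2 × 10^4 cells/mL, EMEM, 10% FBS, 10 mM HEPES). Compound added 30 min after gassing began, in duplicate flasks, with a DMSO control; exposure 2 h. Cells then plated for colony formation at 37 °C, 5% CO2, for 7 days and stained with crystal violet. Colonies >64 cells counted; survival = PEtreated/PEcontrol × 100; means of two experiments.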

[4] = system: Calf thymus DNA; test: Binding affinity to calf thymus DNA assessed as fluorescence quenching at 20 uM after 24 hrs by fluorescence spectroscopy analysis; type: nucleic-acid assay; set-up: unit not given here; conditions: Bos taurus
[5] = system: V79; test: Hypoxic cytotoxicity ratio, concentration required to kill 99% chinese hamster V79 cells under normoxic condition to hypoxic condition; type: functional, Cricetulus griseus
Procedure, shortened: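 Clonogenic V79 suspension-culture assay run under both air and hypoxic gassing. Cells exposed 2 h in duplicate flasks per dose, then colonies counted after 7 days with crystal violet. Dose–response curves give the dose producing 1% of control survival in each condition. Ratio = air dose divided by hypoxic dose.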

[6] = system: V79; test: Cytotoxicity against chinese hamster V79 cells assessed as survival fraction under hypoxic condition at 10 uM after 7 days by crystal violet staining relative to control; type: functional, Cricetulus griseus; procedure, shortened: as §1
[7] = system: V79; test: Cytotoxicity against chinese hamster V79 cells assessed as concentration required to kill 99% cells under hypoxic condition after 7 days by crystal violet staining relative to control; type: functional, Cricetulus griseus; procedure, shortened: as §1
[8] = Cytotoxicity against chinese hamster V79 cells assessed as survival fraction under normoxic condition at 10 uM after 7 days by crystal violet staining relative to control; type: cell-based, Cricetulus griseus; conditions: read-out: Activity; procedure, shortened: as §2

## CC[n+]1c(-c2ccccc2)c2cc(N)ccc2c2ccc(N)cc21
[1]
  Ratio: 0.5

## COc1cc(NS(C)(=O)=O)ccc1Nc1c2ccccc2nc2ccccc12
[1]
  Ratio: 0.3

## Cc1cc2c(cc1F)[n+]([O-])c1ccc(N)cc1[n+]2[O-]
[1]
  Ratio: 0.85
[2]
  Activity: 15%
[3]
  viability at 168 h, 20 µM: 88%

## Cc1ccc2c(c1)nc1cc(N)ccc1[n+]2[O-]
[1]
  Ratio: 0.92
[2]
  Activity: 100%
[4]
  Kq: 5.3
[3]
  viability at 168 h, 20 µM: 100%

## CN1CCN(c2ccc3[nH]c(-c4ccc5[nH]c(-c6ccc(O)cc6)nc5c4)nc3c2)CC1
[1]
  Ratio: 0.57

## O=C(CCl)Oc1ccc2c(c1)[n+]([O-])c1cc(Br)ccc1[n+]2[O-]
[2]
  Activity: 62%
[3]
  viability at 168 h, 20 µM: 84%

## Nc1ccc2c(c1)nc1cc(Br)ccc1[n+]2[O-]
[1]
  Ratio: 0.92
[2]
  Activity: 0%
[4]
  Kq: 4.2
[3]
  viability at 168 h, 20 µM: 0%

## Cc1cc2c(cc1F)[n+]([O-])c1ccc(O)cc1[n+]2[O-]
[1]
  Ratio: 0.83
[2]
  Activity: 95%
[3]
  viability at 168 h, 20 µM: 100%

## [O-][n+]1c2ccc(Br)cc2[n+]([O-])c2cc(OCc3ccccc3)ccc21
[1]
  Ratio: 0.88
[2]
  Activity: 90%
[3]
  viability at 168 h, 20 µM: 86%

## Cc1ccc2nc3ccc(N)cc3nc2c1
[1]
  Ratio: 0.85
[2]
  Activity: 100%
[4]
  Kq: 6.1
[3]
  viability at 168 h, 20 µM: 98%

## Nc1ccc2nc3ccc(Br)cc3nc2c1
[1]
  Ratio: 0.9
[2]
  Activity: 0%
[4]
  Kq: 7.3
[3]
  viability at 168 h, 20 µM: 0%

## O=C1c2c(O)ccc(O)c2C(=O)c2c(NCCNCCO)ccc(NCCNCCO)c21
[1]
  Ratio: 0

## Cc1ccc2c(c1)[n+]([O-])c1cc(O)c3ncccc3c1[n+]2[O-]
[2]
  Activity: 46%
[3]
  viability at 168 h, 20 µM: 49%

## Nc1ccc2c(c1)[n+]([O-])c1cc(Cl)c(Cl)cc1[n+]2[O-]
[1]
  Ratio: 0.98
[2]
  Activity: 0%
[5]
  Ratio: 0.9
[6]
  Activity: 18%
[3]
  viability at 168 h, 20 µM: 2%
[7]
  Activity: 10 µM
[8]
  viability at 168 h, 10 µM: 3%

## Nc1ccc2c(c1)[n+]([O-])c1cc(F)ccc1[n+]2[O-]
[1]
  Ratio: 0.88
[2]
  Activity: 0%
[5]
  Ratio: 6.8
[6]
  Activity: 0%
[4]
  Kq: 7.8
[3]
  viability at 168 h, 20 µM: 0%
[7]
  Activity: 2.5 µM
[8]
  viability at 168 h, 10 µM: 30%

## [O-][n+]1c2ccc(O)cc2[n+]([O-])c2cc(Cl)c(Cl)cc21
[1]
  Ratio: 0.96
[2]
  Activity: 0%
[6]
  Activity: 8%
[3]
  viability at 168 h, 20 µM: 1%
[8]
  viability at 168 h, 10 µM: 0%
